From ChEMBL document CHEMBL1122917, “Vinblastin-23-oyl amino acid derivatives: chemistry, physicochemical data, toxicity, and antitumor activities against P388 and L1210 leukemias” (J Med Chem, 1985)
Values joined by “and” are separate entries in the source; they are usually repeats but may differ in a detail not shown here. Equal values may be shown once.

Legend:
Mus musculus [1] = test: Number of survivors of DBA2 mice on 60th day after inoculation with L1210 leukemia cell line intraperitoneally at a dose of 2 mg/kg/day; 0/11; assay type: functional; conditions: route intraperitoneal
Mus musculus [2] = test: Number of survivors of DBA2 mice on 60th day after inoculation with L1210 leukemia cell line intraperitoneally at a dose of 1 mg/kg/day; 0/10; assay type: functional; conditions: route intraperitoneal
Mus musculus [3] = test: Number of survivors of DBA2 mice on 30th day after inoculation with L1210 leukemia cell line intraperitoneally at a dose of 1 mg/kg/day; 0/10; assay type: functional; conditions: route intraperitoneal
Mus musculus [4] = test: Number of survivors of DBA2 mice on 30th day after inoculation with L1210 leukemia cell line intravenously at a dose of 1.5 mg/kg/day; 0/10; assay type: functional; conditions: route intravenous
Mus musculus [5] = test: Number of survivors on 60th day at dose 1 mg/kg/day in 10 mice implanted with P388 leukemia cell line; 0/10; assay type: functional
Mus musculus [6] = test: Number of survivors of DBA2 mice on 60th day after inoculation with L1210 leukemia cell line intravenously at a dose of 2 mg/kg/day; 0/10; assay type: functional; conditions: route intravenous
Mus musculus [7] = test: Number of survivors of DBA2 mice on 60th day after inoculation with L1210 leukemia cell line intravenously at a dose of 3.5 mg/kg/day; 0/10; assay type: functional; conditions: route intravenous
Mus musculus [8] = test: Number of survivors of DBA2 mice on 60th day after inoculation with L1210 leukemia cell line intravenously at a dose of 5.5 mg/kg/day; 0/10; assay type: functional; conditions: route intravenous
Mus musculus [9] = test: Number of survivors on 30th day at dose 1 mg/kg/day in 10 mice implanted with P388 leukemia cell line; 0/10; assay type: functional
Mus musculus [10] = test: Number of survivors on 60th day at dose 0.5 mg/kg/day in 10 mice implanted with P388 leukemia cell line; 0/10; assay type: functional
Mus musculus [11] = test: Percent increase in life span of BDF1 mice after inoculation with P388 leukemia intraperitoneally at a dose of 1 mg/kg per day; conditions: P388, ip
Mus musculus [12] = test: Percent increase in life span of BDF1 mice after inoculation with P388 leukemia intraperitoneally at a dose of 2.7 mg/kg per day; conditions: P388, ip
Mus musculus [13] = test: Number of survivors of DBA2 mice on 30th day after inoculation with L1210 leukemia cell line intraperitoneally at a dose of 2.5 mg/kg/day; 0/10; assay type: functional; conditions: route intraperitoneal
Mus musculus [14] = test: Number of survivors of DBA2 mice on 60th day after inoculation with L1210 leukemia cell line intraperitoneally at a dose of 0.33 mg/kg/day; 0/10; assay type: functional; conditions: route intraperitoneal
Mus musculus [15] = test: Percent increase in life span at dose 11 mg/kg/day in 10 mice implanted with P388 leukemia cell line; assay type: functional
In short: (§1)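 Female DBA2 mice inoculated iv on day 0 with 10^4 P388 cells; single iv treatment on day 1 with drug as sulfate salt in physiological saline. Survival followed; %ILS from all deaths and survivors as (T/C × 100) − 100, maximal MST 30 days; survivors counted on days 30 and 60. Most experiments confirmed three times.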

Mus musculus [16] = test: Number of survivors on 30th day at dose 11 mg/kg/day in 10 mice implanted with P388 leukemia cell line; 0/10; assay type: functional
Mus musculus [17] = test: Number of survivors on 30th day at dose 7 mg/kg/day in 9 mice implanted with P388 leukemia cell line; 1 /9; assay type: functional
Mus musculus [18] = test: Number of survivors on 30th day at dose 8 mg/kg/day in 9 mice implanted with P388 leukemia cell line; 0 /9; assay type: functional
Mus musculus [19] = test: Number of survivors on 60th day at dose 6 mg/kg/day in 7 mice implanted with P388 leukemia cell line for 1,8.15 scheduled days from Exp-2; 0/10; assay type: functional
Mus musculus [20] = test: Percent increase in life span at dose 8 mg/kg/day in 7 mice implanted with P388 leukemia cell line for 1,8,15 schedule days from Exp-2; assay type: functional
Mus musculus [21] = test: Number of survivors on 60th day at dose 8 mg/kg/day in 7 mice implanted with P388 leukemia cell line for 1,8.15 scheduled days from Exp-2; 0/10; assay type: functional
Mus musculus [22] = test: Number of survivors on 60th day at dose 5 mg/kg/day in 9 mice implanted with P388 leukemia cell line; 0/10; assay type: functional
Mus musculus [23] = test: Number of survivors on 30th day at dose 8 mg/kg/day in 10 mice implanted with P388 leukemia cell line; 8/10; assay type: functional
Mus musculus [24] = test: Number of survivors on 60th day at dose 7 mg/kg/day in 9 mice implanted with P388 leukemia cell line; 0/9; assay type: functional
Mus musculus [25] = test: Percent increase in life span at dose 55 mg/kg/day in 7 mice implanted with P388 leukemia cell line for 1,8,15 schedule day; assay type: functional
Mus musculus [26] = test: Percent increase in life span at dose 65 mg/kg/day in 7 mice implanted with P388 leukemia cell line for 1,8,15 schedule day in Exp-2; assay type: functional
In short: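 Female DBA2 mice inoculated iv on day 0 with 10^5 P388 cells; iv dosing of sulfate salts in physiological saline on day 1 only or on days 1, 8 and 15. %ILS from all deaths and survivors as (T/C × 100) − 100, maximal MST 60 days; survivors scored on day 60.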

Mus musculus [27] = test: Number of survivors of DBA2 mice on 30th day after inoculation with L1210 leukemia cell line intravenously at a dose of 45 mg/kg/day; 0/10; assay type: functional; conditions: route intravenous
Mus musculus [28] = test: Number of survivors of DBA2 mice on 30th day after inoculation with L1210 leukemia cell line intravenously at a dose of 60 mg/kg/day; 0/10; assay type: functional; conditions: route intravenous
Mus musculus [29] = test: Percent increase in life span at dose 20 mg/kg/day in 10 mice implanted with P388 leukemia cell line; assay type: functional; in short: as §1
Mus musculus [30] = test: Number of survivors on 60th day at dose 50 mg/kg/day in 10 mice implanted with P388 leukemia cell line; 5/10; assay type: functional
Mus musculus [31] = test: Percent increase in life span at dose 65 mg/kg/day in 7 mice implanted with P388 leukemia cell line for 1,8,15 schedule day in Exp-1; assay type: functional
Mus musculus [32] = test: Number of survivors on 30th day at dose 40 mg/kg/day in 10 mice implanted with P388 leukemia cell line; 5/10; assay type: functional
Mus musculus [33] = test: Number of survivors on 30th day at dose 50 mg/kg/day in 10 mice implanted with P388 leukemia cell line; 7/10; assay type: functional
Mus musculus [34] = test: Number of survivors on 30th day at dose 55 mg/kg/day in 10 mice implanted with P388 leukemia cell line for 1st scheduled day; 1/10; assay type: functional
Mus musculus [35] = test: Number of survivors on 30th day at dose 55 mg/kg/day in 10 mice implanted with P388 leukemia cell line; 7/10; assay type: functional
Mus musculus [36] = test: Number of survivors of DBA2 mice on 60th day after inoculation with L1210 leukemia cell line intravenously at a dose of 70 mg/kg/day; 0/10; assay type: functional; conditions: route intravenous
Mus musculus [37] = test: Number of survivors on 30th day at dose 60 mg/kg/day in 10 mice implanted with P388 leukemia cell line; 8/10; assay type: functional
Mus musculus [38] = test: Percent increase in life span at dose 50 mg/kg/day in 10 mice implanted with P388 leukemia cell line; assay type: functional; in short: as §1

Molecule CC[C@]1(O)C[C@H]2CN(CCc3c([nH]c4ccccc34)[C@@](C(=O)OC)(c3cc4c(cc3OC)N(C=O)[C@H]3[C@@](O)(C(=O)OC)[C@H](OC(C)=O)[C@]5(CC)C=CCN6CC[C@]43[C@@H]65)C2)C1 [VINCRISTINE] has a Survivors (Mus musculus [1]) of 0, a Survivors (Mus musculus [2]) of 0 and a Survivors (Mus musculus [3]) of 0. It also gave a Survivors (Mus musculus [4]) of 0, a Survivors (Mus musculus [5]) of 0 and a Survivors (Mus musculus [6]) of 0. For the same molecule, the Survivors (Mus musculus [7]) was 0, the Survivors (Mus musculus [8]) was 0 and the Survivors (Mus musculus [9]) was 0. For the same molecule, the Survivors (Mus musculus [10]) was 0, the ILS at 1 mg/kg/day (Mus musculus [11]) was 47% and the ILS at 2.7 mg/kg/day (Mus musculus [12]) was 64%.
CC[C@]1(O)C[C@@H]2CN(CCc3c([nH]c4ccccc34)[C@@](C(=O)OC)(c3cc4c(cc3OC)N(C)[C@H]3[C@@](O)(C(N)=O)[C@H](O)[C@]5(CC)C=CCN6CC[C@]43[C@@H]65)C2)C1 [VINDESINE] was tested, and the Survivors (Mus musculus [13]) was 0.
CC[C@]1(O)C[C@@H]2CN(CCc3c([nH]c4ccccc34)[C@@](C(=O)OC)(c3cc4c(cc3OC)N(C)[C@H]3[C@@](O)(C(=O)OC)[C@H](OC(C)=O)[C@]5(CC)C=CCN6CC[C@]43[C@@H]65)C2)C1 [VINBLASTINE] was tested, and the Survivors (Mus musculus [14]) was 0, the ILS at 11 mg/kg/day (Mus musculus [15]) was -40% and the Survivors (Mus musculus [16]) was 0. The Survivors (Mus musculus [17]) was 1 and the Survivors (Mus musculus [18]) was 0.
For CCOC(=O)[C@@H](NC(=O)[C@@]1(O)[C@H](O)[C@]2(CC)C=CCN3CC[C@@]4(c5cc([C@@]6(C(=O)OC)C[C@H]7C[N@](CCc8c6[nH]c6ccccc86)C[C@](O)(CC)C7)c(OC)cc5N(C)[C@@]14C)[C@@H]32)[C@@H](C)CC, the Survivors (Mus musculus [19]) was 0, the ILS at 8 mg/kg/day (Mus musculus [20]) was > 482% and the Survivors (Mus musculus [21]) was 0. The Survivors (Mus musculus [22]) was 0, the Survivors (Mus musculus [23]) was 8 and the Survivors (Mus musculus [24]) was 0.
With CCOC(=O)[C@H](Cc1c[nH]c2ccccc12)NC(=O)[C@@]1(O)[C@H](O)[C@]2(CC)C=CCN3CC[C@@]4(c5cc([C@@]6(C(=O)OC)C[C@H]7C[N@](CCc8c6[nH]c6ccccc86)C[C@](O)(CC)C7)c(OC)cc5N(C)[C@@]14C)[C@@H]32 the ILS at 55 mg/kg/day (Mus musculus [25]) was 53%, the ILS (Mus musculus [26]) was 40% and 108% and the Survivors (Mus musculus [27]) was 0. For the same molecule, the Survivors (Mus musculus [28]) was 0, the ILS at 20 mg/kg/day (Mus musculus [29]) was 43.9% and the Survivors (Mus musculus [30]) was 5. For the same molecule, the ILS at 65 mg/kg/day (Mus musculus [31]) was 88%, the Survivors (Mus musculus [32]) was 5 and the Survivors (Mus musculus [33]) was 7. It also gave a Survivors (Mus musculus [34]) of 1, a Survivors (Mus musculus [35]) of 7 and a Survivors (Mus musculus [36]) of 0. For the same molecule, the Survivors (Mus musculus [37]) was 8 and the ILS at 50 mg/kg/day (Mus musculus [38]) was > 161%.
